This is an account of results in article PMC4651729 (ACS chemical neuroscience, 2015).

The target in one data set is mouse MOR-1 (Mus musculus, UniProt P42866). The data set can be described thus: [125I]BNtxA competition binding, CHO cell membranes, MOR-1. The following applies: for Ki: read-out: Ki MOR-1, [125I]BNtxA 0.1 nM, CHO membranes, mouse MOR-1; for fold higher MOR-1 affinity than corresponding 14-OH-epoxymorphinan analog: 6 vs 19, 16 vs 1, 17 vs 20; for selectivity for MOR-1 over 6TM/E11 sites: ratio of Ki. The essentials:
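Mouse MOR-1 clone stably expressed in CHO cells; membranes incubated 90 min at 25 °C in 50 mM potassium phosphate buffer, pH 7.4, with 5 mM MgSO4, no blockers. Filtration through glass-fibre filters, three washes with ice-cold 50 mM Tris-HCl, pH 7.4. Nonspecific binding with 8 μM levallorphan, subtracted from total. Ki by nonlinear regression. Protein measured by Lowry method.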

The next data set deals with mouse KOR-1 (Mus musculus, UniProt P33534). The data set can be described thus: [125I]BNtxA competition binding, CHO cell membranes, KOR-1. The note with it: for Ki: read-out: Ki KOR-1, [125I]BNtxA 0.1 nM, CHO membranes, mouse KOR-1; for fold higher KOR-1 affinity than corresponding 14-OH-epoxymorphinan analog: 6 vs 19, 16 vs 1, 17 vs 20; for selectivity for KOR-1 over 6TM/E11 sites: ratio of Ki. A digest of the protocol: (§1)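 Membranes from CHO cells stably expressing the murine receptor clone, with no blockers, were incubated for 90 min at 25 °C in 50 mM potassium phosphate buffer (pH 7.4) with 5 mM MgSO4. Samples were then filtered on glass-fiber filters and washed with ice-cold 50 mM Tris-HCl (pH 7.4). Nonspecific binding was set with levallorphan 8 μM. Ki came from nonlinear regression. The 6TM/E11 comparison used mouse whole-brain membranes with CTAP, U50,488H and DPDPE, each at 200 nM.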

The target in another data set is mouse DOR-1 (Mus musculus, UniProt P32300). The data set can be described thus: [125I]BNtxA competition binding, CHO cell membranes, DOR-1. The following applies: for Ki: read-out: Ki DOR-1, [125I]BNtxA 0.1 nM, CHO membranes, mouse DOR-1; for fold higher DOR-1 affinity than corresponding 14-OH-epoxymorphinan analog: 6 vs 19, 16 vs 1, 17 vs 20; for selectivity for DOR-1 over 6TM/E11 sites: ratio of Ki. A digest of the protocol:
as §1

A further data set has as its target 6TM/E11 (Mus musculus, UniProt P42866). In kind it is binding. The following applies: for Ki: read-out: Ki 6TM/E11, [125I]BNtxA 0.1 nM, mouse brain, CTAP, DPDPE, U50,488 blockers at 200 nM. The essentials: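 Membrane homogenates of whole brain from wild-type mice. Blockers at 200 nM: CTAP for MOR-1, U50,488H for KOR-1 and DPDPE for DOR-1.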
Data set [1] has as its system CD1 mice. In words: radiant heat tail flick analgesia. Type of data set: in vivo, mouse. The following applies: for tail flick analgesia (CI), ED50 / antinociception in vivo (in words): sc; for tail flick analgesia (CI), ED50: 30 min after dosing, mice, 95% CI or ± SEM.
The subject of a further data set is mice. In words: conditioned place preference/aversion. In kind it is in vivo, mouse. The note with it: 2 days; 16 1 mg/kg sc, morphine 10 mg/kg ip, U50,488 30 mg/kg ip, cocaine 10 mg/kg sc.
In data set [2] the test system is CD1 mice. The following applies: cited from earlier work.

Marks after values point to notes of the source that are not given here. Some results are limits rather than exact numbers.

As to `COc1ccc2c3c1O[C@H]1[C@H](NC(=O)c4cccc(I)c4)C=C[C@H]4[C@@H](C2)N(C)CC[C@@]341` [Compound 5, 17-Methyl-3-methoxy-4,5α-epoxy-7,8-en-6-β-[(3′-iodo)-benzamido]-morphinan], the Ki on mouse MOR-1 amounted to 1.2 ± 0.48 nM; at mouse KOR-1, 10 ± 3.5 nM; at mouse DOR-1, 49 ± 6.4 nM; at 6TM/E11, 61 ± 7.7 nM. For the same compound, in the data set on CD1 mice [1], the “tail flick analgesia (CI), ED50” value is above 10 mg/kg.
Turning to `CN1CC[C@]23c4c5ccc(O)c4O[C@H]2[C@H](NC(=O)c2cccc(I)c2)C=C[C@H]3[C@H]1C5` [Compound 6, 17-Methyl-3-hydroxy-4,5α-epoxy-7,8-en-6-β-[(3′-iodo)-benzamido]-morphinan], on mouse MOR-1, the “fold higher MOR-1 affinity than corresponding 14-OH-epoxymorphinan analog” value was 26 fold. Moreover, the Ki amounted to 0.037 ± 0.0051 nM at mouse MOR-1, 0.21 ± 0.046 nM on mouse KOR-1, 0.88 ± 0.08 nM at mouse DOR-1 and 27 ± 18 nM at 6TM/E11. At mouse KOR-1, the “fold higher KOR-1 affinity than corresponding 14-OH-epoxymorphinan analog” value was found to be 224 fold. In addition, the “fold higher DOR-1 affinity than corresponding 14-OH-epoxymorphinan analog” value on mouse DOR-1 came to 3 fold. Besides, the “tail flick analgesia (CI), ED50” value in the data set with CD1 mice [1] is recorded as 6.31 (4.6, 8.5) mg/kg. Further, in the data set with CD1 mice [1] (tail flick), the “antinociception in vivo (in words)” value was “potent antinociception”.
As for `C=CCN1CC[C@]23c4c5ccc(O)c4O[C@H]2[C@H](NC(=O)c2cccc(I)c2)C=C[C@H]3[C@H]1C5` [Compound 17, 17-Allyl-3-hydroxy-4,5α-epoxy-7,8-en-6-β-[(3′-iodo)benzamido]-morphinan], at mouse MOR-1, the “fold higher MOR-1 affinity than corresponding 14-OH-epoxymorphinan analog” value came to 6.5 fold, the “selectivity for MOR-1 over 6TM/E11 sites” value was 23 fold and the Ki was 0.034 ± 0.006 nM. For the same compound, at mouse KOR-1, the “fold higher KOR-1 affinity than corresponding 14-OH-epoxymorphinan analog” value is on record as 3.6 fold, the “selectivity for KOR-1 over 6TM/E11 sites” value is recorded as 35 fold and the Ki is 0.022 ± 0.0043 nM. Besides, on mouse DOR-1, the “fold higher DOR-1 affinity than corresponding 14-OH-epoxymorphinan analog” value stood at 6.7 fold, the “selectivity for DOR-1 over 6TM/E11 sites” value was found to be 2 fold and the Ki worked out at 0.39 ± 0.0041 nM. The “fold lower 6TM/E11 affinity than 1” value on 6TM/E11 (compared with 1) was determined as 4.9 fold. The “fold lower 6TM/E11 affinity than 20” value at 6TM/E11 (compared with 20) is given as 3.1 fold. Moreover, the Ki at 6TM/E11 was found to be 0.78 ± 0.1 nM. For the same compound, the “tail flick analgesia (CI), ED50” value with CD1 mice [1] was 0.53 (0.45, 0.59) mg/kg. The “antinociception in vivo (in words)” value in the data set on CD1 mice [1] (tail flick) was “equipotent to both 1 and 20”.
`COC(=O)[C@H]1[C@@H](OC(=O)c2ccccc2)C[C@@H]2CC[C@H]1N2C` [cocaine, reference compound]: the “place conditioning response to drug alone” value with mice is “significant place preference”.
As for `O=C(N[C@@H]1CC[C@@]2(O)[C@H]3Cc4ccc(O)c5c4[C@@]2(CCN3CC2CC2)[C@H]1O5)c1cccc(I)c1` [Compound 1, 3-Iodobenzoyl-β-naltrexamine, reference compound], the Ki at mouse MOR-1 was found to be 0.11 ± 0.02 nM; at mouse KOR-1, 0.03 ± 0.001 nM; on mouse DOR-1, 0.24 ± 0.05 nM; at 6TM/E11, 0.16 ± 0.04 nM. The “tail flick analgesia (CI), ED50” value with CD1 mice [1] is given as 0.39 (0.15, 0.58) mg/kg. Also, in the data set on CD1 mice [2] (introduction), the “antinociception ED50” value is listed as 0.39 mg/kg.
In the case of `O=C(N[C@@H]1C=C[C@H]2[C@H]3Cc4ccc(O)c5c4[C@@]2(CCN3CCc2ccccc2)[C@H]1O5)c1cccc(I)c1` [Compound 15, 17-Phenethyl-3-hydroxy-4,5α-epoxy-7,8-en-6-β-[(3′-iodo)-benzamido]-morphinan], at mouse MOR-1, the “selectivity for MOR-1 over 6TM/E11 sites” value was found to be 159 fold and the Ki is 0.088 ± 0.028 nM. Besides, at mouse KOR-1, the “selectivity for KOR-1 over 6TM/E11 sites” value is reported as 100 fold and the Ki turned out to be 0.14 ± 0.022 nM. In addition, on mouse DOR-1, the “selectivity for DOR-1 over 6TM/E11 sites” value is listed as 108 fold and the Ki was 0.13 ± 0.032 nM. In addition, at 6TM/E11, the Ki was found to be 14 ± 3.2 nM. Further, in the data set on CD1 mice [1], the “tail flick analgesia (CI), ED50” value was 1.3 (1.03, 2.2) mg/kg. Further, the “fold higher analgesic potency than morphine” value in the data set on CD1 mice [1] (tail flick, systemic (sc)) is listed as ~ 3 fold.
As for `CN1CC[C@]23c4c5ccc(O)c4O[C@H]2[C@@H](O)C=C[C@H]3[C@H]1C5` [morphine, reference compound], the “place conditioning response to drug alone” value in the data set with mice is given as “significant conditioned place preference”. Moreover, the “tail flick analgesia, ED50” value with CD1 mice [2] was 4.96 ± 0.96^f mg/kg.
